Series [1] in a line: Stability in rat liver microsomes. Particulars: read-out: Stability. In kind it is ADME, Microsome. (In general: Microsomes from liver hold many membrane-bound enzymes, among them those of drug oxidation.)
Series [2] is described as follows: Stability in human liver microsomes. The format is ADME, Microsome. To be noted: read-out: Stability.
Series [3] addresses T1, Glutamate NMDA receptor; GRIN1/GRIN2B (Homo sapiens, UniProt Q05586+Q13224). Briefly: Positive allosteric modulation of recombinant human GluN1/GluN2B receptor stably expressed in HEK293 cells assessed as increase in glycine/L-glutamate-induced channel current at -70 mV holding potential by IonWork […] method. The format is cell-based. The essentials: (§1)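 Stable HEK293 lines expressing GluN1/GluN2A or GluN1/GluN2B, measured by automated whole-cell patch clamp (Ionworks Barracuda). Cells were held at -70 mV and stepped to -45 mV during agonist application (EC20 L-glutamate plus 50 µM glycine). The test article was first pre-applied alone for 5 min, then co-applied with agonist to record potentiation. Concentration-response percent potentiation gave EC50 and Emax.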
On the technique in general: In two-electrode clamp one electrode senses voltage and the other passes current.

Series [4] has as its target T2, Glutamate NMDA receptor; GRIN1/GRIN2A (Homo sapiens, UniProt Q05586+Q12879). The series can be described thus: Positive allosteric modulation of recombinant human GluN1/GluN2A receptor stably expressed in HEK293 cells assessed as increase in glycine/L-glutamate-induced channel current at -70 mV holding potential by IonWork […] method. The format is cell-based. In short, it runs like this:
as §1

The target of series [5] is T1, Glutamate NMDA receptor; GRIN1/GRIN2B. Briefly: Positive allosteric modulation of recombinant human GluN1/GluN2B receptor stably expressed in HEK293 cells assessed as increase in glycine/L-glutamate-induced channel current at -70 mV holding potential by IonWork whole cell patch clamp method relative to control.
In series [6] the target is T2, Glutamate NMDA receptor; GRIN1/GRIN2A. The series can be described thus: Positive allosteric modulation of recombinant human GluN1/GluN2A receptor stably expressed in HEK293 cells assessed as increase in glycine/L-glutamate-induced channel current at -70 mV holding potential by IonWork […] method relative to control. The format is cell-based. The essentials:
as §1

Series [7] in a line: Clearance in iv dosed rat. To be noted: in vivo. The format is ADME, organism-based.
Series [8] is described as follows: Volume of distribution at steady state in rat. The format is ADME. To be noted: in vivo, read-out: Vdss.
The nature of series [9]: Half life in rat. In kind it is ADME. To be noted: in vivo.
Series [10] can be described thus: Oral bioavailability in rat. The format is ADME, organism-based. To be noted: in vivo.

A word on the EC50: it is the concentration needed to bring the measured effect to its halfway point. Regarding `C[C@@H]([C@H]1CC[C@H]2[C@@H]3CC=C4C[C@@H](O)CC[C@]4(C)[C@H]3CC[C@]12C)C(C)(C)O`, the microsomal CLint in [1] was found to be 48 µL/min/mg; in series [2] it was 6 µL/min/mg. The EC50 in series [3] and in [4] was over 10000 nM in each case.

The Emax is the size of the effect at its maximum, as opposed to the concentration needed. In the case of `CC(C)[C@H](O)CC[C@@H](C)[C@H]1CC[C@H]2[C@@H]3CC=C4C[C@@H](O)CC[C@]4(C)[C@H]3CC[C@]12C`, the microsomal CLint in [1] came to 93 µL/min/mg; in [2] it was 28 µL/min/mg. For the same compound, the Emax in series [5] is 140%; in series [6], 220%. For the same compound, the EC50 in series [3] amounted to 55 nM; in [4], 37 nM.

Regarding `C[C@H](O)CC[C@@H](C)[C@H]1CC[C@H]2[C@@H]3CC=C4C[C@@](C)(O)CC[C@]4(C)[C@H]3CC[C@]12C`, the values for the microsomal CLint in [1] and in [2] were 56 µL/min/mg and under 10 µL/min/mg, respectively. The Emax in series [5] came out at 50%. In addition, the values for the EC50 in series [3] and in [4] were 3000 nM and over 10000 nM, respectively.

On to `CC[C@@H](O)CC[C@@H](C)[C@H]1CC[C@H]2[C@@H]3CC=C4C[C@@](C)(O)CC[C@]4(C)[C@H]3CC[C@]12C`, for which the microsomal CLint in series [1] is 25 µL/min/mg; in series [2], under 10 µL/min/mg. In addition, the Emax in series [5] was 130%; in series [6], 220%. Moreover, the figures for the EC50 in series [3] and in series [4] were 30 nM and 420 nM, respectively.

With `C[C@H](CC[C@H](O)C1CC1)[C@H]1CC[C@H]2[C@@H]3CC=C4C[C@@](C)(O)CC[C@]4(C)[C@H]3CC[C@]12C`, the results for the microsomal CLint in [1] and in [2] were 28 µL/min/mg and under 10 µL/min/mg, respectively. In addition, the results for the Emax in [5] and in series [6] were 150% and 230%, respectively. In addition, the EC50 in series [3] is 170 nM; in series [4], 320 nM.

Broadly, the clearance is a measure of how efficiently the substance is removed, as volume per time. A high value points to efficient removal. One may read the half-life as the time needed for the level to fall by half in the phase considered. For orientation: bioavailability means the share of a dose that reaches the circulation, judged against a reference dose that is usually intravenous. Higher therefore signals good availability. Consider `C[C@H](CCCC(C)(C)O)[C@H]1CC[C@H]2[C@@H]3CC=C4C[C@@H](O)CC[C@]4(C)[C@H]3CC[C@]12C`, for which the microsomal CLint was found to be 31 µL/min/mg in [1] and 23 µL/min/mg in series [2]. Besides, in series [7], the clearance was 41.7 mL/min/kg. Besides, the Vd in series [8] was 1.2 L/kg. Also, the Emax in series [5] came out at 67%. The compound further had a half-life in series [9] of 22.8 min. The compound also displayed a bioavailability in [10] of 6%. Besides, the EC50 in [3] and in series [4] was over 10000 nM each time.

For `C[C@H](CC(C)(C)O)[C@H]1CC[C@H]2[C@@H]3CC=C4C[C@@H](O)CC[C@]4(C)[C@H]3CC[C@]12C`, the microsomal CLint in series [1] amounted to 63 µL/min/mg; in series [2], 18 µL/min/mg. Also, the EC50 in series [3] and in series [4] was over 10000 nM in each case.

For `C[C@H](CC[C@@H](C)O)[C@H]1CC[C@H]2[C@@H]3CC=C4C[C@@](C)(O)CC[C@]4(C)[C@H]3CC[C@]12C`, the microsomal CLint in [1] turned out to be 67 µL/min/mg; in series [2], 11 µL/min/mg. Further, the EC50 in series [3] and in [4] was over 10000 nM each time.

On to `C[C@H](CCCO)[C@H]1CC[C@H]2[C@@H]3CC=C4C[C@@H](O)CC[C@]4(C)[C@H]3CC[C@]12C`, for which the microsomal CLint in series [1] amounted to 25 µL/min/mg; in [2] it was 13 µL/min/mg. Moreover, the EC50 was over 10000 nM in [3] and 3000 nM in series [4]. Besides, the Emax in series [6] turned out to be 290%.

Regarding `C[C@H](CC[C@@H](O)C1CCC1)[C@H]1CC[C@H]2[C@@H]3CC=C4C[C@@](C)(O)CC[C@]4(C)[C@H]3CC[C@]12C`, the microsomal CLint in series [1] was 25 µL/min/mg; in series [2], under 10 µL/min/mg. Also, the clearance in series [7] is 88.3 mL/min/kg. The Vd in series [8] turned out to be 2.9 L/kg. The Emax in series [5] stood at 410%; in [6], 250%. The half-life in series [9] is 50.4 min. Further, in series [10], the bioavailability is 18%. The EC50 in series [3] and in series [4] was 270 nM each time.

For `C[C@H](CCC(C)(C)O)[C@H]1CC[C@H]2[C@@H]3CC=C4C[C@](C)(O)CC[C@]4(C)[C@H]3CC[C@]12C`, in series [5], the Emax turned out to be 160%. Also, the concentration giving a half-maximal response (EC50) in series [3] was 3900 nM; in [4], over 10000 nM.

Take `CC(O)CC[C@@H](C)[C@H]1CC[C@H]2[C@@H]3CC=C4C[C@@H](O)CC[C@]4(C)[C@H]3CC[C@]12C` (stereo partly specified): the results for the microsomal CLint in series [1] and in series [2] were 17 µL/min/mg and 7 µL/min/mg, respectively. Also, the results for the Emax in series [5] and in series [6] were 180% and 150%, respectively. Moreover, the EC50 in [3] was determined as 140 nM; in series [4] it was 320 nM.

On to `CC(C)(O)CCC[C@H]1CC[C@H]2[C@@H]3CC=C4C[C@@](C)(O)CC[C@]4(C)[C@H]3CC[C@]12C`, for which the Emax in [5] and in [6] was 120% each time. For the same compound, the EC50 is 160 nM in series [3] and 550 nM in series [4].

On to `C[C@@H](CCC(C)(C)O)[C@H]1CC[C@H]2[C@@H]3CC=C4C[C@@](C)(O)CC[C@]4(C)[C@H]3CC[C@]12C`, for which the EC50 in [3] and in series [4] was over 10000 nM in each case.

As to `C[C@H](CCC1(O)CC1)[C@H]1CC[C@H]2[C@@H]3CC=C4C[C@@](C)(O)CC[C@]4(C)[C@H]3CC[C@]12C`, the figures for the microsomal CLint in series [1] and in series [2] were 23 µL/min/mg and 6 µL/min/mg, respectively. Further, the results for the Emax in series [5] and in series [6] were 180% and 300%, respectively. The EC50 came to 410 nM in [3] and 80 nM in [4].

Regarding `C[C@H](CCC1(O)CC1)[C@H]1CC[C@H]2[C@@H]3CC=C4C[C@@H](O)CC[C@]4(C)[C@H]3CC[C@]12C`, the values for the microsomal CLint in [1] and in series [2] were 35 µL/min/mg and 10 µL/min/mg, respectively. In addition, the Emax in series [5] and in [6] was 280% in each case. For the same compound, the results for the EC50 in [3] and in series [4] were 310 nM and 900 nM, respectively.

Turning to `C[C@H](CC[C@H](O)C1CCC1)[C@H]1CC[C@H]2[C@@H]3CC=C4C[C@@](C)(O)CC[C@]4(C)[C@H]3CC[C@]12C`, the microsomal CLint in [1] was 31 µL/min/mg; in series [2] it was under 10 µL/min/mg. In addition, the Emax was 530% in series [5] and 300% in [6]. Also, the EC50 in series [3] and in series [4] was 120 nM in each case.

As to `CC[C@H](O)CC[C@@H](C)[C@H]1CC[C@H]2[C@@H]3CC=C4C[C@@](C)(O)CC[C@]4(C)[C@H]3CC[C@]12C`, the microsomal CLint in series [1] was 10 µL/min/mg; in series [2], 15 µL/min/mg. Further, the Emax in series [5] turned out to be 160%; in series [6], 250%. For the same compound, the results for the EC50 in series [3] and in [4] were 84 nM and 100 nM, respectively.

In the case of `C[C@H](CC[C@H](O)C(F)(F)F)[C@H]1CC[C@H]2[C@@H]3CC=C4C[C@@](C)(O)CC[C@]4(C)[C@H]3CC[C@]12C`, the microsomal CLint amounted to 12 µL/min/mg in series [1] and 4 µL/min/mg in series [2]. Also, the maximum response (Emax) in [5] was determined as 170%; in series [6], 260%. In addition, the values for the EC50 in series [3] and in [4] were 110 nM and 220 nM, respectively.

`COC(C)(C)CC[C@@H](C)[C@H]1CC[C@H]2[C@@H]3CC=C4C[C@@](C)(O)CC[C@]4(C)[C@H]3CC[C@]12C`: the EC50 in series [3] and in series [4] was over 10000 nM each time.

These data come from ChEMBL document CHEMBL4406822, “Neuroactive Steroid N-Methyl-d-aspartate Receptor Positive Allosteric Modulators: Synthesis, SAR, and Pharmacological Activity” (J Med Chem, 2019).
